Publication PMC6925336 (European journal of pharmaceutical sciences : official …, 2019)
“And” between values parts separate entries of the source, which are not always exact repeats. Equal entries are not always repeated.

Experiments:
[1] = Plasma pharmacokinetic study, 20 mg/kg IV, PK/PD model; type: in vivo, CD-1 nude mice bearing G3MB; details: plasma model re-estimated with 20 mg/kg IV data
Method in brief: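 Nine female CD-1 nude mice with orthotopic G3MB (~1×10^7 photons/sec) got 20 mg/kg prexasertib mesylate IV in 20% w/v Captisol. Sparse sampling: 2–3 plasma samples per mouse to 24 h, LC-MS/MS.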

[2] = system: pCHK1 S345; assay: Pharmacodynamic study, immunohistochemistry of G3MB tumor tissue: pCHK1 S345; type: in vivo, mice bearing G3MB
Method in brief: (§1)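 G3MB-bearing mice (N=21), enrolled at ~1×10^7 photons/sec, were randomized to vehicle or one 20 mg/kg IV bolus. Brains were harvested pre-dose and at 1, 2, 6 and 24 h post-dose and fixed in paraformaldehyde. Immunohistochemistry was done for pCHK1 S345, γ-H2AX and cleaved caspase-3. Scanned slides were quantified as percent positive-staining cells.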

[3] = adult patients, recommended phase II dosage of 105 mg/m^2; ref Hong et al., 2016; cited from earlier work
[4] = Plasma protein binding by equilibrium dialysis; type: in vitro ADME, mouse
Method in brief: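 Equilibrium dialysis. CD-1 mouse plasma (sodium heparin) was spiked at final 2–2000 ng/ml (eight levels), in triplicate, against blank Ringer's solution. Rotated at 37°C for 24 h, then both sides sampled. Fraction unbound = buffer-side concentration / plasma-side total concentration.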

[5] = system: cleaved caspase-3; type: in vivo, mice bearing G3MB; details: 20 mg/kg IV single dose, at 24 hours post-dose; not statistically significant
Method in brief: as §1

[6] = Cerebral microdialysis, tumor ECF, mice bearing G3MB; type: in vivo, CD-1 nude mice bearing G3MB
Method in brief: (§2)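 Female CD-1 nude mice, non-tumor-bearing (N=7) or with cortical G3MB implants enrolled at ~1×10^7 photons/sec (N=8). Stereotactic cortical guide cannula; 1 mm probe (38 kDa MWCO) perfused with Ringer's at 0.5 µl/min, 1 h equilibration. Single 10 mg/kg SQ dose. Hourly dialysate to 24 h; plasma at 0.25, 6.5 and 24 h. LC-MS/MS. Unbound ECF = dialysate/probe recovery. Population PK model gave per-mouse AUCs and ECF rate constants.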

[7] = Plasma pharmacokinetic study, 10 mg/kg SQ, population model; type: in vivo, CD-1 nude mice bearing G3MB; details: for AUC: Model-derived AUCplasma, total plasma
Method in brief: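 Nine female CD-1 nude mice carrying orthotopic mouse G3MB cells (enrolled at ~1×10^7 photons/sec) got 10 mg/kg SQ in 20% w/v Captisol. Population design: 2–3 samples per mouse up to 24 h, […]. Plasma assayed by LC-MS/MS. Fit with a two-compartment model with first-order absorption and linear elimination (apparent parameters); FOCE with interaction; log-normal inter-individual variability.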

[8] = Cerebral microdialysis, brain ECF, non-tumor bearing; type: in vivo, CD-1 nude mice (non-tumor bearing); details: 10 mg/kg SQ
Method in brief: as §2

[9] = system: γ-H2AX; assay: Pharmacodynamic study, immunohistochemistry of G3MB tumor tissue: γ-H2AX; type: in vivo, mice bearing G3MB
Method in brief: as §1

[10] = PK/PD model, fixed based upon a sensitivity analysis
[11] = 10 mg/kg SQ, ECF model, G3MB mice
[12] = 10 mg/kg SQ, apparent parameter

COc1cccc(OCCCN)c1-c1cc(Nc2cnc(C#N)cn2)n[nH]1 [prexasertib, 5-(5-[2-(3-Aminopropoxy)-6-methoxyphenyl]-1H-pyrazol-3-yl}amino)pyrazine-2-carbonitrile methanesulfonate hydrate]
CL, plasma clearance, estimate (RSE%) [1]: 6.03 (8.0%) l/h/kg
Q, tissue (peripheral) clearance, estimate (RSE%) [1]: 0.807 (10%) l/h/kg
Vc, plasma volume, estimate (RSE%) [1]: 2.67 (13%) l/kg
Vp, tissue (peripheral) volume, estimate (RSE%) [1]: 3.79 (6.0%) l/kg
ka, absorption rate constant, estimate (RSE%) [1]: 1.16 (10%) h^−1
Time of peak induction of pCHK1 S345 after the dose ([2]; 20 mg/kg IV single dose): 2 hours
Time pCHK1 S345 stayed above baseline after the dose ([2]; 20 mg/kg IV single dose): at least 6 hours
Peak in pCHK1 S345 nuclear staining ([2]; 20 mg/kg IV single dose, at 2 hours): 2.2 fold
EC50 at 20 mg/kg ([2]; Mus musculus, iv, read-out: pCHK1 S345 EC50, prexasertib ECF concentration for 50% stimulation of maximum function of kin, estimate (RSE%), PK/PD model, 20 mg/kg IV, tumor ECF, preliminary): 0.0102 µg/mL
pCHK1 S345 EC50, prexasertib ECF concentration for 50% stimulation of maximum function of kin, estimate (RSE%) ([2]; PK/PD model, 20 mg/kg IV, tumor ECF, preliminary, 20 mg/kg): 10.15 (26.5%) ng/ml
pCHK1 S345 Emax, maximum extent of stimulation [2, 10]: 2.0 (-)
Plasma exposure AUCplasma, 0−∞ (mean ±SD) [3]: 2410 ± 1229 ng·h/mL
Binding to the dialysis membrane of the Equilibrium Dialyzer plate [4]: negligibly bound
fraction unbound at 24 h ([4]; CD-1, mouse, plasma): 0.11
Increase of cleaved caspase-3 [5]: 1.4 fold
kb45, peripheral rate constant, estimate (RSE%) [6, 11]: 0.39 (24%) h^−1
kb54, peripheral rate constant, estimate (RSE%) [6, 11]: 0.05 (41%) h^−1
Time of maximum tumor ECF concentrations post-dose ([6]; 10 mg/kg SQ, mice bearing G3MB): 1 h
Unbound AUCECF (mean ± SD) ([6]; 10 mg/kg SQ, tumor ECF, tumor-bearing mice, at 24 hours post-dose): 47.3 ± 17 ng·h/mL
Kp uu ([6]; CD-1 nude, mouse, tumor ECF (microdialysate) / unbound plasma, subcutaneous, 10 mg/kg): 0.17 ± 0.08
CL, plasma (central) clearance, estimate (RSE%) [7, 12]: 5.64 (4.3%) l/h/kg
Q, tissue (peripheral) clearance, estimate (RSE%) [7, 12]: 0.58 (13%) l/h/kg
Vc, plasma (central) volume, estimate (RSE%) [7, 12]: 1.81 (18%) l/kg
Vp, tissue (peripheral) volume, estimate (RSE%) [7, 12]: 3.42 (8.0%) l/kg
ka, absorption rate constant, estimate (RSE%) ([7]; 10 mg/kg SQ, plasma population model): 1.07 (12%) h^−1
half-life ([7]; female, CD-1 nude, mouse, plasma, subcutaneous, 10 mg/kg): 270 min
AUC ([7]; female, CD-1 nude, mouse, plasma, subcutaneous, 10 mg/kg, 0−∞ (mean ± SD), 10 mg/kg SQ): 1820 ± 462 ng·h/mL
AUC ([7]; female, CD-1 nude, mouse, plasma, subcutaneous, 10 mg/kg, 0−∞, range, 10 mg/kg SQ): 1460 to 2880 ng·h/mL
θNTB on CLef, proportional shift for NTB mice, estimate (RSE%) ([8]; ECF model): 2.20 (38%)
θNTB on CLin, proportional shift for NTB mice, estimate (RSE%) ([8]; ECF model): 0.93 (45%)
θNTB on kb45, proportional shift for NTB mice, estimate (RSE%) ([8]; ECF model): 5.90 (77%)
θNTB on kb54, proportional shift for NTB mice, estimate (RSE%) ([8]; ECF model): 17.9 (32%)
Time of maximum brain ECF concentrations post-dose ([8]; NTB mice): 1 h
AUCplasma of unbound prexasertib (mean ± SD) ([8]; NTB mice, at 24 hours post-dose, from total exposure and FU): 271 ± 23 ng·h/mL
Unbound AUCECF (mean ± SD) ([8]; brain ECF, NTB mice, at 24 hours post-dose): 24.8 ± 11.8 ng·h/mL and 24.8 ng·h/mL
Time of peak induction of γ-H2AX after the dose ([9]; 20 mg/kg IV single dose): 2 h
Time γ-H2AX was elevated above baseline ([9]; 20 mg/kg IV single dose): at least 6 hours
pH2Ax Emax, maximum extent of stimulation [9, 10]: 5.0 (-)
